Assay results as given in ChEMBL document CHEMBL4619805, “Structural Analysis of VDR Complex with ZK168281 Antagonist” (J Med Chem, 2020).
The source made the active and inactive calls. No cut-off for these calls is given here.

Key:
[1] = biological target: T1, Vitamin D3 receptor A (Danio rerio) (UniProt Q9PTN2); test: Binding affinity to zebrafish VDR LBD assessed as stabilization of structural elements forming LBP at 10 fold excess compound concentration by HDX-MS analysis
T1 sequence (whole entry): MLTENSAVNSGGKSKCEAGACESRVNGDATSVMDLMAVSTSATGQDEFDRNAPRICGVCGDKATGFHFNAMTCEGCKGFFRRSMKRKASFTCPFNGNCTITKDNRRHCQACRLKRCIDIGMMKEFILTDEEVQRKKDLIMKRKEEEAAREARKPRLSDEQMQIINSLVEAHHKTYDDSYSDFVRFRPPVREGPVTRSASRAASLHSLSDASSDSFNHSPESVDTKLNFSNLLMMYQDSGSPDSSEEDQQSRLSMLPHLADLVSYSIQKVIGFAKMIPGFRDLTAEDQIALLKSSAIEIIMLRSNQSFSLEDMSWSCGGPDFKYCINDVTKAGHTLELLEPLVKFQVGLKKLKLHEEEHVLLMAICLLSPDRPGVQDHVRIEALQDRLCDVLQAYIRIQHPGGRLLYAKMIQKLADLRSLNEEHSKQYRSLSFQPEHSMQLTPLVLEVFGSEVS
How it was run: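 zVDR LBD (10 µM) incubated 30 min at room temperature with ten-fold ligand excess, ethanol as control. D₂O exchange for 60, 180, 600 or 1800 s in 50 mM Tris pH 8.0, 50 mM NaCl, 2% glycerol, 1 mM TCEP. Quench with 3 M urea/0.1% TFA, then pepsin column digestion and UPLC-MS. Back-exchange corrected using a fully deuterated sample. Triplicate reactions.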

[2] = biological target: T1, Vitamin D3 receptor A (Danio rerio); test: Binding affinity to H12 region of zebrafish VDR LBD assessed as stabilization of structural elements forming LBP at 10 fold excess compound concentration by HDX-MS analysis
How it was run: (§1)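 zVDR LBD (residues 156–453, 10 µM) preincubated 30 min at room temperature with tenfold ligand excess (ethanol control). D2O exchange in 50 mM Tris pH 8.0, 50 mM NaCl, 2% glycerol, 1 mM TCEP for 60–1800 s. Quench with urea/TFA, online pepsin digest, UPLC-MS. Back-exchange corrected against fully deuterated sample; triplicates.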

[3] = biological target: T1, Vitamin D3 receptor A (Danio rerio); test: Binding affinity to H10 region (416 to 426 residues) of zebrafish VDR LBD assessed as stabilization of structural elements at 10 fold excess compound concentration in presence of SRC1 NR2 coactivator peptide measured at 3 and 10 mins by HDX-MS analysis
How it was run: (§2)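 Deuterium exchange ran for 60, 180, 600 or 1800 s in D₂O buffer (50 mM Tris pH 8.0, 50 mM NaCl, 2% glycerol, 1 mM TCEP). Quench with urea/TFA, then online pepsin digestion and UPLC-MS. Uptake corrected for back exchange against a fully deuterated control. Triplicates.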

[4] = biological target: T1, Vitamin D3 receptor A (Danio rerio); test: Binding affinity to H12 region (440 to 445 residues) of zebrafish VDR LBD assessed as stabilization of structural elements by measuring increase in protection at 10 fold excess compound concentration in presence of SRC1 NR2 coactivator peptide measured at 1 mins by HDX-MS analysis; how it was run: as §2
[5] = biological target: T1, Vitamin D3 receptor A (Danio rerio); test: Binding affinity to H3 and H7 region of zebrafish VDR LBD assessed as stabilization of structural elements by measuring increase in protection at 10 fold excess compound concentration in presence of SRC1 NR2 coactivator peptide measured at 1 mins by HDX-MS analysis
How it was run: (§3)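 Deuterium exchange at pH 8.0 for 60, 180, 600 or 1800 s. Quench, pepsin digestion, UPLC-MS. Per-residue deuteration corrected to a fully deuterated control; triplicates.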

[6] = biological target: T1, Vitamin D3 receptor A (Danio rerio); test: Binding affinity to H3 region (253 to 267 residues) of zebrafish VDR LBD assessed as stabilization of structural elements by measuring increase in protection at 10 fold excess compound concentration in presence of SRC1 NR2 coactivator peptide measured at 1 mins by HDX-MS analysis; how it was run: as §3
[7] = biological target: T1, Vitamin D3 receptor A (Danio rerio); test: Binding affinity to H6 to H7 region (322 to 344 residues) of zebrafish VDR LBD assessed as stabilization of structural elements by measuring increase in protection at 10 fold excess compound concentration in presence of SRC1 NR2 coactivator peptide measured at 1 mins by HDX-MS analysis; how it was run: as §3
[8] = biological target: T1, Vitamin D3 receptor A (Danio rerio); test: Binding affinity to H10 to H11 region (416 to 437 residues) of zebrafish VDR LBD assessed as stabilization of structural elements by measuring increase in protection at 10 fold excess compound concentration in presence of SRC1 NR2 coactivator peptide measured at 1 mins by HDX-MS analysis; how it was run: as §3
[9] = biological target: T1, Vitamin D3 receptor A (Danio rerio); test: Binding affinity to H1 region of zebrafish VDR LBD assessed as stabilization of structural elements forming LBP at 10 fold excess compound concentration by HDX-MS analysis; how it was run: as §1
[10] = biological target: T1, Vitamin D3 receptor A (Danio rerio); test: Binding affinity to H2 region of zebrafish VDR LBD assessed as stabilization of structural elements forming LBP at 10 fold excess compound concentration by HDX-MS analysis; how it was run: as §1
[11] = biological target: T1, Vitamin D3 receptor A (Danio rerio); test: Binding affinity to H12 region of zebrafish VDR LBD assessed as stabilization of structural elements at 10 fold excess compound concentration in presence of SRC1 NR2 coactivator peptide by HDX-MS analysis; how it was run: as §3
[12] = biological target: T2, Vitamin D3 receptor (Homo sapiens) (UniProt P11473); test: Antagonist activity at human VDR expressed in HEK293 EBNA cells co-expressing CYP24A1 promoter region assessed as reduction in 1,25D3-induced receptor activation at 0.1 to 1000 nM incubated for 18 hrs by luciferase reporter gene assay relative to control; type: cell-based; design: scale not given: the % may be the effect or the level left
T2 sequence (whole entry): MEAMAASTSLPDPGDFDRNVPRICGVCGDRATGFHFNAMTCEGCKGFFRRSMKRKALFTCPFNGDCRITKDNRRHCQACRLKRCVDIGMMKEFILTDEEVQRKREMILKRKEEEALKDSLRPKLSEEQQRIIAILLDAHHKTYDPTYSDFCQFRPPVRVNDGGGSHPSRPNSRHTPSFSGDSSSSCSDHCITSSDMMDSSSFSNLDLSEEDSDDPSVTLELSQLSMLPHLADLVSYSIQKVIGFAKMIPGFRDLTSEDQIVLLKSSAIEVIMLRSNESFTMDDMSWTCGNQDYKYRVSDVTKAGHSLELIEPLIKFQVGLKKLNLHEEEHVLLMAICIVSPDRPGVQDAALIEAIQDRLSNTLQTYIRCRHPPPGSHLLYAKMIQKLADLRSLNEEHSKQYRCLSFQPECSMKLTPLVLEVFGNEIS
How it was run: (§4)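 HEK293 EBNA cells, in 5% charcoal-treated FCS for 48 h, co-transfected by jetPEI with full-length hVDR, firefly luciferase under the human CYP24A1 proximal promoter (-414 to -64), and Renilla. 6 h later, 10 nM 1,25D3 ± compound (0.1–1000 nM) added for 18 h. Lysate luciferase normalized to Renilla; triplicate, mean ± SD.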

[13] = biological target: T2, Vitamin D3 receptor (Homo sapiens); test: Antagonist activity at human VDR expressed in HEK293 EBNA cells co-expressing CYP24A1 promoter region assessed as reduction in 1,25D3-induced receptor activation at 0.1 to 1000 nM incubated for 18 hrs by luciferase reporter gene assay; type: cell-based; how it was run: as §4
[14] = biological target: T1, Vitamin D3 receptor A (Danio rerio); test: Antagonist activity at full-length zebrafish VDR expressed in rat IEC18 cells co-expressing CYP24A1 promoter region assessed as reduction in 1,25D3-induced receptor activation at 1 to 1000 nM incubated for 24 hrs by luciferase reporter gene assay
[15] = biological target: T1, Vitamin D3 receptor A (Danio rerio); test: Binding affinity to H5 region (290 to 297 residues) of zebrafish VDR LBD assessed as destabilization of structural elements by measuring deprotection at 10 fold excess compound concentration in presence of SRC1 NR2 coactivator peptide measured at 1 mins by HDX-MS analysis relative to 1,25D3

| Compound | Activity [1] | Activity [2] | Activity [3] | Activity [4] | Activity [5] | Activity [6] | Activity [7] | Activity [8] | Activity [9] | Activity [10] | Activity [11] | Activity [12] | inhibition [13] | inhibition [14] | Activity [15] |
| --- | --- | --- | --- | --- | --- | --- | --- | --- | --- | --- | --- | --- | --- | --- | --- |
| C=C1/C(=C\C=C2/CCC[C@]3(C)[C@@H]([C@H](C)CCCC(C)(C)O)CC[C@@H]23)C[C@@H](O)C[C@@H]1O | Active | inactive | Active | 30 to 40% | – | – | – | – | – | – | – | – | – | – | – |
| C=C1/C(=C\C=C2/CCC[C@]3(C)[C@@H]([C@H](C)/C=C/[C@@H](O)C4(/C=C/C(=O)OCC)CC4)CC[C@@H]23)C[C@@H](O)C[C@@H]1O | – | inactive | – | – | < 80% | Active | Active | Active | Active | Active | inactive | < 60% | Dose-dependent effect | Active | > 30% |
